High-throughput results as filed in PubChem BioAssay.
Only some compounds are listed: those with a hit (about 1.4% of all), similar ones and a draw of the others.
PvdQ acylase: P. aeruginosa PvdQ acylase inhibition. inhibition, % at 10 µM. purified PvdQ acylase, fluorescence plate reader. hit rate 0.063% among 340,000; in the data active means inhibition above about 30%, passing the limit was not always enough
DYRK1A inh: inhibitors of rat Dyrk1A kinase; inhibition, % at 12.5 µM; hit rate 0.43% among 310,000; Q63470; AID 504441; ADP-Glo luminescence, NFATc1 peptide; in the data active means inhibition above about 50%
CAL PDZ FP-1: human CAL PDZ-peptide interaction inhibition | Q9HD26 | purified CAL PDZ, TMR-peptide fluorescence polarization, 1 h | inhibition, % at 20 µM | hit rate 0.02% among 330,000;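 active means highest replicate inhibition of at least 40%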
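Material: tagged CAL PDZ protein CerCALP, purified; buffer or medium: sodium phosphate/NaCl buffer pH 7.4 with TCEP, IgG, Thesit; also added: fluorescent TMR peptide probe; schedule: 1 h incubation at room temperature before polarization reading; technique: fluorescence polarization from S- and P-plane intensities, G-factor corrected; control set: unlabelled peptide and DMSO controls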
CAL PDZ FP-2: blocks peptide binding to the human CAL PDZ domain | hit rate 0.92% among 300,000 | Q9HD26 | purified CAL PDZ, TMR-peptide fluorescence polarization, 1 h | inhibition, % at 24.9 µM;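 active means mean inhibition of at least 30% with at least half of replicates also reaching 30%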
TbMetRS inhib: blocks T. brucei methionyl-tRNA synthetase activity | hit rate 0.4% among 360,000 | inhibition, % at 11.9 µM | purified T. brucei MetRS, ATP depletion, Kinase-Glo luminescence | AID 624268;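 active means inhibition above a per-plate cutoff of the control wells' mean inhibition plus 3 SD, cut at about 5.5% in these data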
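assay system = parasite MetRS enzyme | timing = 15 min preincubation, 2 h reaction, all 25 °C | evaluation = percent inhibition relative to median high and low control wells | medium = HEPES buffer containing pyrophosphatase, BSA, spermine, DTT | compound = single dose, 11.9 µM final nominal, 0.9% final DMSO | detection = Kinase-Glo luminescence, ATP depletion format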
CDK5 p35 inh: inhibitors of human CDK5/p35 kinase | hit rate 0.01% among 330,000 | inhibition, % at 10 µM | Recombinant CDK5/p35, ADP-Glo luminescence, 60 min;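 active means highest replicate inhibition of at least 50% and at least 75% of replicates reaching 50%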
Target sequence (Q00535 whole entry, looked up): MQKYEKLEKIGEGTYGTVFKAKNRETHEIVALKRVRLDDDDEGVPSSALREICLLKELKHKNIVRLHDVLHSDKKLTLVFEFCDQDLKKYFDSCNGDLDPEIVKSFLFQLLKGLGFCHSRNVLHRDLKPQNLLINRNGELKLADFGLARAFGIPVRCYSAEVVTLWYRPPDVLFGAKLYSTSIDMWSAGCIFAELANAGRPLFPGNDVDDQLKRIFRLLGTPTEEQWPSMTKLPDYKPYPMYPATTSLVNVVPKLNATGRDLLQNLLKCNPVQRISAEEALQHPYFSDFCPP
Target sequence (Q15078 whole entry, looked up): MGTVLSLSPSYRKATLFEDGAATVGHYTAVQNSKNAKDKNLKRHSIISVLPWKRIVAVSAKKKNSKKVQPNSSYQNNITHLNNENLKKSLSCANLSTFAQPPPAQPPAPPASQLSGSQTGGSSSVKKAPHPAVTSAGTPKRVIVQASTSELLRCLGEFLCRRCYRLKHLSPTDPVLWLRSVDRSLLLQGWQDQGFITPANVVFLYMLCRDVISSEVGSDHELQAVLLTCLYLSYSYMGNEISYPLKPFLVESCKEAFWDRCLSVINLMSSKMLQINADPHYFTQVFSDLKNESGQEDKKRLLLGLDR
Each line names hits and unclear results; the compound was inactive in the other large screens.

COCc1[nH][nH]c(=O)c1/C=N/N1CCOCC1	CAL PDZ FP-2 43
O=C(COC(=O)Cc1c(F)cccc1Cl)NC(=O)c1ccccc1	CAL PDZ FP-2 50
CC/C(=N\NS(=O)(=O)c1ccc(C)cc1)c1ccco1	CAL PDZ FP-2 36 (no result: CAL PDZ FP-1)
Cc1cc2nc[nH]c2cc1[N+](=O)[O-]	none
Cc1ccc(C(=O)Nc2ccc(S(=O)(=O)NCc3ccco3)cc2)cc1	none (no result: CAL PDZ FP-2)
O=C(COC(=O)CCCN1C(=O)c2ccccc2C1=O)Nc1ncc(Cl)cc1Cl	CAL PDZ FP-2 40.4
COC1OC2COC(c3ccccc3)OC2C2OC12 (stereo unspecified)	CAL PDZ FP-2 144
C=C1C(=O)C23C(O)C1CCC2C12COC3(O)C(O)C1C(C)(C)CCC2O (stereo unspecified)	none (no result: PvdQ acylase, DYRK1A inh, CAL PDZ FP-1, CAL PDZ FP-2, CDK5 p35 inh)
COc1ccc(CCN2C(=O)COc3ccccc3C2C(=O)NC(C)(C)C)cc1OC (stereo unspecified)	none (no result: PvdQ acylase, DYRK1A inh, CAL PDZ FP-1, CAL PDZ FP-2, CDK5 p35 inh)
Cc1cccc2c(=O)cc(C)n(Cc3ccccc3)c12	PvdQ acylase 35
CCOC(=O)CN(C(=O)CSc1nnc(-c2cccc(OC)c2)o1)c1ccc(F)cc1	CAL PDZ FP-2 32
COc1ccc(C2=Nc3ccccc3N(C(=O)c3ccc4ncccc4c3)C2C(=O)NC2CCCC2)cc1 (stereo unspecified)	none (no result: PvdQ acylase, DYRK1A inh, CAL PDZ FP-1, CAL PDZ FP-2, CDK5 p35 inh)
Cc1cccc(C(=O)Nc2ccn(C)n2)c1	CAL PDZ FP-2 55
Cc1cc(F)ccc1NCc1ccc([N+](=O)[O-])cc1	CAL PDZ FP-2 46
CCCNC(=O)CC1Sc2ccccc2NC1=O (stereo unspecified)	none (no result: CAL PDZ FP-2)
CN(Cc1cccc(F)c1)C(=O)c1ccc2c(=O)n3c(nc2c1)CCC3	CAL PDZ FP-2 65.4
Cc1ccc(S(=O)(=O)Nc2cc3c(cc2N2CCOCC2)n(C)c(=O)c(=O)n3C)cc1	CAL PDZ FP-2 36
Cc1cccc(C)c1NC(=O)c1nc(S(=O)(=O)Cc2ccccc2)ncc1Cl	none
N#CC(c1ccc(=O)[nH]n1)c1ccc(Cl)cc1Cl (stereo unspecified)	none
O=[N+]([O-])c1ccc(-c2cn(-c3ccc(Cl)cc3)cn2)cc1	none (no result: PvdQ acylase, DYRK1A inh, CAL PDZ FP-1, CAL PDZ FP-2, CDK5 p35 inh)
Cc1c(N2C(=O)c3ccc(Br)cc3C2=O)c(=O)n(-c2ccccc2)n1C	CAL PDZ FP-2 36.3
COc1ccc(Cc2nc3ccc(C(=O)N(C)C(C)c4ccon4)cc3o2)cc1 (stereo unspecified)	CAL PDZ FP-2 34
CC(C)CCNC(=O)c1cccc(Cl)c1	PvdQ acylase 39
O=C(Nc1ccc(S(=O)(=O)NCc2ccco2)cc1)c1ccc(F)cc1	none
CN(C)c1ccc(CNC(=O)CCS(=O)(=O)c2ccc3c(c2)oc(=O)n3C)cc1	CAL PDZ FP-2 63
CCCCOC(=O)/C(=C\c1ccc([N+](=O)[O-])o1)NC(=O)c1ccccc1	CAL PDZ FP-2 41 (no result: CAL PDZ FP-1)
Cc1ccc(-c2nc3c(c(=O)[nH]c(=O)n3Cc3ccccc3)n2C)o1	CAL PDZ FP-2 31
CCN(CC)C(=O)CN1C(=O)C2CC=C(Cl)CC2C1=O (stereo unspecified)	none (no result: CAL PDZ FP-2)
Cc1ccc2c(c1)c1ncnc(N3CCOCC3)c1n2C	CAL PDZ FP-2 42.1
c1ccc2c(c1)CSc1ccccc1N2	none (no result: PvdQ acylase, DYRK1A inh, CAL PDZ FP-1, CAL PDZ FP-2, CDK5 p35 inh)
CC(=O)n1cc(/C=N/NC(=O)c2ccccc2Cl)c2ccccc21	CAL PDZ FP-2 68
CN(C)S(=O)(=O)c1ccc(C(=O)NCc2nnc(SCC(=O)N3CCCCCC3)o2)cc1	none
Cn1c(CNC(=O)CCNC(=O)c2cccc(Cl)c2)cc(=O)n(C)c1=O	CAL PDZ FP-2 43
O=C(NCc1nnc(SCC(=O)N2CCCCC2)o1)c1c(F)cccc1Cl	CAL PDZ FP-2 78
CCCc1nc2ccccc2[nH]1	none
Fc1ccc(-c2cn3ccccc3n2)cc1	none (no result: CAL PDZ FP-2)
COc1ccc(C2=CCCCCC2)cc1OC	none (no result: PvdQ acylase, DYRK1A inh, CAL PDZ FP-1, CAL PDZ FP-2, CDK5 p35 inh)
Fc1ccc(Cn2nnc3ccccc32)cc1	CAL PDZ FP-2 123 (no result: CAL PDZ FP-1)
CCNc1nc(-c2sc(NC(=O)C(C)(C)C)nc2C)c(-n2cc(-c3ccccc3)nn2)s1	none (no result: PvdQ acylase, DYRK1A inh, CAL PDZ FP-1, CAL PDZ FP-2, CDK5 p35 inh)
COc1ccc(-c2cc(C(=O)NCc3cccc(C(F)(F)F)c3)[nH]n2)c(C)c1	none (no result: PvdQ acylase, DYRK1A inh, CAL PDZ FP-1, CAL PDZ FP-2, CDK5 p35 inh)
COCc1[nH][nH]c(=O)c1C=Nc1ccccc1	none
CCOC(=O)c1ccc(S(=O)(=O)NCC(C)(C)N2CCOCC2)cc1	CAL PDZ FP-2 56
